Source: ChEMBL document CHEMBL5046221, “Identification of Pyrimidine-Based Lead Compounds for Understudied Kinases Implicated in Driving Neurodegeneration” (J Med Chem, 2022)

What was measured:
[1] = biological target: High affinity nerve growth factor receptor (Homo sapiens, UniProt P04629); assay: Inhibition of human TrkA (440 to end residues) using KKKSPGEYVNIEFG as substrate measured after 40 mins in presence of [gamma33P]ATP by scintillation counting method
Method in brief: (§1)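 Eurofins radiometric kinase assay run at ATP equal to Km for each kinase. 9-point dose–response in duplicate gives the IC50.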

[2] = biological target: MAP/microtubule affinity-regulating kinase 3 (Homo sapiens, UniProt P27448); assay: Displacement of tracer K9 from NLuc fused MARK3 (unknown origin) expressed in HEK293 cells by NanoBRET assay; format: cell-based
MAP/microtubule affinity-regulating kinase 3, sequence (P27448 whole entry, the tested form may be a part): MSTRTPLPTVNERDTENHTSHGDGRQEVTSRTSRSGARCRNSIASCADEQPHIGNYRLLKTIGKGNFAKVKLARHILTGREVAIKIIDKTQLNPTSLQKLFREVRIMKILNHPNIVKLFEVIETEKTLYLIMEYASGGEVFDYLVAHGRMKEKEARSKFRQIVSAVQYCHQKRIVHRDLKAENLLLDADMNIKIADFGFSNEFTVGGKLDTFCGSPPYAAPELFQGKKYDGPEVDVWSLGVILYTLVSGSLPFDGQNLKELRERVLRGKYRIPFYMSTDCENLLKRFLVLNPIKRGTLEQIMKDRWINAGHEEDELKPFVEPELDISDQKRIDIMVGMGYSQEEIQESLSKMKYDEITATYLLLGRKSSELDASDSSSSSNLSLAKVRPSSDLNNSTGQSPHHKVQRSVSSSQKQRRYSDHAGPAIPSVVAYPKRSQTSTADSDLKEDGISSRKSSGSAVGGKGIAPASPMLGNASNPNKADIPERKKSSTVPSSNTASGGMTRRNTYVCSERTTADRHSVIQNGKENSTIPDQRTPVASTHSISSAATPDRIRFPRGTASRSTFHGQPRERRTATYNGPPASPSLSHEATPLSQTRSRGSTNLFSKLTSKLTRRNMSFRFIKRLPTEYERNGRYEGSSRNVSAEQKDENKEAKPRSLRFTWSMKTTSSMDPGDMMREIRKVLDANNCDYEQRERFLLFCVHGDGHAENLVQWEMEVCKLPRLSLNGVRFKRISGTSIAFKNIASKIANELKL

[3] = biological target: T1, Serine/threonine-protein kinase TBK1 (Homo sapiens, UniProt Q9UHD2); assay: Displacement of tracer K5 from NLuc fused TBK1 (unknown origin) expressed in HEK293 cells by NanoBRET assay; format: cell-based
T1 sequence (Q9UHD2 whole entry): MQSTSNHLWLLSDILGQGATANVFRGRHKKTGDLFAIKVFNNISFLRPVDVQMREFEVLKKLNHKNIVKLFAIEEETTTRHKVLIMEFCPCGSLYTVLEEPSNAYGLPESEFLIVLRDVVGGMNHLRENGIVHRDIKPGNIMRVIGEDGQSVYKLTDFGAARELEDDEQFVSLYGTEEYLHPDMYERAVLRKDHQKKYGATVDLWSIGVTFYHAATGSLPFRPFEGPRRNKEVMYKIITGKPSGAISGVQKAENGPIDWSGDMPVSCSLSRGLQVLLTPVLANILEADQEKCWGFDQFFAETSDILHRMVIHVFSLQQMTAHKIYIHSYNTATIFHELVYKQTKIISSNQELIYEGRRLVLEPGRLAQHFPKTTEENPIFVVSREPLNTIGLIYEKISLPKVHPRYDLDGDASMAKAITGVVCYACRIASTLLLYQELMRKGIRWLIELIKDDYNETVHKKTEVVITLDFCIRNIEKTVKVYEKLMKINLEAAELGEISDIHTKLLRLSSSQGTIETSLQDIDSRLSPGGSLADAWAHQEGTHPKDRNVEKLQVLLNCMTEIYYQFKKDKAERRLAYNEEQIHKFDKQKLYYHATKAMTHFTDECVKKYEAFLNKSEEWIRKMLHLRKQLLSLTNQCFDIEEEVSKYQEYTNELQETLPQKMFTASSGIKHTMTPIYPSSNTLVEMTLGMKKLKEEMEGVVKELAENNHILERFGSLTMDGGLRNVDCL
Method in brief: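 HEK293 cells grown in DMEM with 10% FBS at 37 °C, 5% CO2. NanoBRET assay run in dose–response per manufacturer's protocol with tracer K-5 at 0.5 μM. SEM calculated for assays run more than once.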

[4] = biological target: MAP kinase-interacting serine/threonine-protein kinase 2 (Homo sapiens, UniProt Q9HBH9); assay: Inhibition of full length recombinant human MKNK2 using myelin basic protein as substrate incubated for 40 mins in presence of [gamma-33P-ATP] by radiometric scintillation assay; method in brief: as §1
MAP kinase-interacting serine/threonine-protein kinase 2, sequence (Q9HBH9 whole entry, the tested form may be a part): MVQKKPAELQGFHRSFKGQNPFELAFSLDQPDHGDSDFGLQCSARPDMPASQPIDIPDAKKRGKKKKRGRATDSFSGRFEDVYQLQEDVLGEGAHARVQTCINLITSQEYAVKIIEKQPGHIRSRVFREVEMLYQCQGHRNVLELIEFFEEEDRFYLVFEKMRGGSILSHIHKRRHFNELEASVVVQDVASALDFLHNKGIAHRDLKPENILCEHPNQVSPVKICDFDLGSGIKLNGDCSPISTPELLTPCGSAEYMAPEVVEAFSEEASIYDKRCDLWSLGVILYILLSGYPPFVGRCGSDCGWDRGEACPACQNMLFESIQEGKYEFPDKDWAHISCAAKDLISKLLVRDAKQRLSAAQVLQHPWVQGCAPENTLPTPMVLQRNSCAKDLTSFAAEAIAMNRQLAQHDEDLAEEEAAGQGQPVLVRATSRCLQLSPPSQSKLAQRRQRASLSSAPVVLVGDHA

[5] = biological target: Serine/threonine-protein kinase SIK2 (Homo sapiens, UniProt Q9H0K1); assay: Inhibition of recombinant human SIK2 (1 to 276 residues) using KKKVSRSGLYRSPSMPENLNRPR as substrate measured after 40 mins in presence of [gamma33P]ATP by radiometric scintillation counting method; method in brief: as §1
Serine/threonine-protein kinase SIK2, sequence (Q9H0K1 whole entry, the tested form may be a part): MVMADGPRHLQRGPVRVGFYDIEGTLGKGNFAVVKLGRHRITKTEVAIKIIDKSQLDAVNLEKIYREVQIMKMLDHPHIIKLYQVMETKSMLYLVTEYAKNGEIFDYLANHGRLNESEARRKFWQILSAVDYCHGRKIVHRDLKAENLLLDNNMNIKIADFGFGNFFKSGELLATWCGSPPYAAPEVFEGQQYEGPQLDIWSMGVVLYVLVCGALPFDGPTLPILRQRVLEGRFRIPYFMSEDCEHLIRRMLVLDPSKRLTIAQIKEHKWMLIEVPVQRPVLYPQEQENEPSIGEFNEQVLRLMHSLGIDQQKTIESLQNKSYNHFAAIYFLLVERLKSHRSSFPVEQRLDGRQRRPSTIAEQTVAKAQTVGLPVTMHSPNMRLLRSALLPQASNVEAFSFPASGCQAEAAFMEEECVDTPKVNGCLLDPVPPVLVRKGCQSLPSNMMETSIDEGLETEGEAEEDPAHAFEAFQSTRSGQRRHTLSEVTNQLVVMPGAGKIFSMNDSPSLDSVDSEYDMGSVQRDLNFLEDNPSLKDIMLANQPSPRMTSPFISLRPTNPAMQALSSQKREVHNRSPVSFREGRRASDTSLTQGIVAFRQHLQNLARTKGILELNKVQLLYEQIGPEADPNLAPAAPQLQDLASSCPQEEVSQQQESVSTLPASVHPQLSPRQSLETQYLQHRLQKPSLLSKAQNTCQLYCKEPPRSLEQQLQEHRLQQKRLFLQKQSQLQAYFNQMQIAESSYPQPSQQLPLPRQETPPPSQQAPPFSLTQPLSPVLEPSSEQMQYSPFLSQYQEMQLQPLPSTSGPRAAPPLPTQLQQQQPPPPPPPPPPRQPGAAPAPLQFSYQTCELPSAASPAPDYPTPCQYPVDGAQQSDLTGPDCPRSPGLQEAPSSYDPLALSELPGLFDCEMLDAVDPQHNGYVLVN

[6] = biological target: Bone morphogenetic protein receptor type-1B (Homo sapiens, UniProt O00238); assay: Inhibition of recombinant human BMPR1B (148 to end residues) using casein as substrate incubated for 40 mins in presence of [gamma-33P-ATP] by radiometric scintillation assay
Bone morphogenetic protein receptor type-1B, sequence (O00238 whole entry): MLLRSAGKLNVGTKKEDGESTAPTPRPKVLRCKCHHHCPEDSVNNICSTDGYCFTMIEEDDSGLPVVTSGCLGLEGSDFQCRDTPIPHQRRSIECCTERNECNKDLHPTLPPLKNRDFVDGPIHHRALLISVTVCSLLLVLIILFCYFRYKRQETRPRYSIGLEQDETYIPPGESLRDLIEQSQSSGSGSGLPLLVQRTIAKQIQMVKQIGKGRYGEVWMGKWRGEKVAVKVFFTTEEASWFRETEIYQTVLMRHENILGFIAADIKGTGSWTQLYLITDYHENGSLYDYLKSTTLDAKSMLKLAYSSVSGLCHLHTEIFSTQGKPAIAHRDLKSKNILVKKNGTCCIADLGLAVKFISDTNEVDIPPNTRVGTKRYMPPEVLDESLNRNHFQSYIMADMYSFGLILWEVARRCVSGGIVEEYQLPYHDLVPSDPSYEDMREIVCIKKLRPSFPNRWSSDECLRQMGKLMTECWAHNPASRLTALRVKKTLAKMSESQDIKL
Method in brief: (§2)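 Eurofins radiometric enzymatic assay with ATP at Km for each kinase. IC50 was derived from a 9-point dose–response curve run in duplicate.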

[7] = biological target: T2, Serine/threonine-protein kinase 17A (Homo sapiens) (UniProt Q9UEE5); assay: Inhibition of full length recombinant human DRAK1 using KKLNRTLSFAEPG as substrate at 1 uM incubated for 40 mins in presence of [gamma-33P-ATP] by radiometric scintillation assay relative to control
T2 sequence (whole entry): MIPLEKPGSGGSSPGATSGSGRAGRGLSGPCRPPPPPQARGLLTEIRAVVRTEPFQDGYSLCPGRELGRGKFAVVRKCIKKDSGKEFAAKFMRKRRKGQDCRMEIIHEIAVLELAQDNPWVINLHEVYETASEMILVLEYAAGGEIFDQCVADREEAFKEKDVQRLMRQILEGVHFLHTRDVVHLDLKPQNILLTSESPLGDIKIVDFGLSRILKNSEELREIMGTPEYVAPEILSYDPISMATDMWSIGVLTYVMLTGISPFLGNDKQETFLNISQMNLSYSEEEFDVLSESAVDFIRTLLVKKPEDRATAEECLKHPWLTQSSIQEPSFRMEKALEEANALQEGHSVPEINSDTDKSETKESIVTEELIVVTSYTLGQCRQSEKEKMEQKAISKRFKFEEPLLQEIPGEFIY
Method in brief: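 Eurofins radiometric kinase assay with ATP at Km for each kinase. Compound was tested at a single 1 μM concentration in duplicate, and the result is reported as percent of control.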

[8] = biological target: BMP-2-inducible protein kinase (Homo sapiens, UniProt Q9NSY1); assay: Residual activity of human BMP2K at 1 uM using peptide as substrate incubated for 120 mins in presence of [gamma-33P-ATP] by radiometric scintillation assay relative to control
BMP-2-inducible protein kinase, sequence (Q9NSY1 whole entry, looked up): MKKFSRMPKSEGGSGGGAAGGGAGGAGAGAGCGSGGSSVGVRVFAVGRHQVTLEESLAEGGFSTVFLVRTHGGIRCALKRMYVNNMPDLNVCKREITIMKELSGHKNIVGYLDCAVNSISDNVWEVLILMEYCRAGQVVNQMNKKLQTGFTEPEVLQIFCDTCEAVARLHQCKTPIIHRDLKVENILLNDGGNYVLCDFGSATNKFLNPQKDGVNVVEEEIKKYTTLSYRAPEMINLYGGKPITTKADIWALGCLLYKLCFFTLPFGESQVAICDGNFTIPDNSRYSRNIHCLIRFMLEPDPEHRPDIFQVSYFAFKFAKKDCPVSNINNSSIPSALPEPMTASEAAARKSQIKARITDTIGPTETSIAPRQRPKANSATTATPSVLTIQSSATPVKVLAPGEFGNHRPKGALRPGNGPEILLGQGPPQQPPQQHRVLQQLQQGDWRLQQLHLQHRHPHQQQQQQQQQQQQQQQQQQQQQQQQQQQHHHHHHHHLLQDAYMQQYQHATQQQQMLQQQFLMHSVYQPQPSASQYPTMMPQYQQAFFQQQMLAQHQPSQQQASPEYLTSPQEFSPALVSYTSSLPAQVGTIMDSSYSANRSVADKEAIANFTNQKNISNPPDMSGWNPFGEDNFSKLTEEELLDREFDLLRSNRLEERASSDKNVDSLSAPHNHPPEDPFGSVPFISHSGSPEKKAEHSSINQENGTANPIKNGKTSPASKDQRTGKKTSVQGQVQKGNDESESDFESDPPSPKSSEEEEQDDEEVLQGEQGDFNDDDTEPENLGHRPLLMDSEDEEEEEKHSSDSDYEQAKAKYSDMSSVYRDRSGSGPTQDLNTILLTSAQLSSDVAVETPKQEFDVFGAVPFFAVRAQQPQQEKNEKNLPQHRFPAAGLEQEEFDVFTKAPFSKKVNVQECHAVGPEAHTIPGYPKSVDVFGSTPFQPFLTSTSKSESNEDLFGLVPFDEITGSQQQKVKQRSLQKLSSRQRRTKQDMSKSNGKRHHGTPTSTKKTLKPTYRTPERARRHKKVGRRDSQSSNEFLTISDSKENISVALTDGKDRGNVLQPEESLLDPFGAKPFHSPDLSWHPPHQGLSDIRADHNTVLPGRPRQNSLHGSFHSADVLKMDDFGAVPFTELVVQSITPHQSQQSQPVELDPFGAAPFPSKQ

[9] = biological target: Casein kinase II subunit alpha (Homo sapiens, UniProt P68400); assay: Inhibition of full length recombinant human CSNK2A1 using RRRDDDSDDD as substrate incubated for 40 mins in presence of [gamma-33P-ATP] by radiometric scintillation assay; method in brief: as §2
Casein kinase II subunit alpha, sequence (P68400 whole entry): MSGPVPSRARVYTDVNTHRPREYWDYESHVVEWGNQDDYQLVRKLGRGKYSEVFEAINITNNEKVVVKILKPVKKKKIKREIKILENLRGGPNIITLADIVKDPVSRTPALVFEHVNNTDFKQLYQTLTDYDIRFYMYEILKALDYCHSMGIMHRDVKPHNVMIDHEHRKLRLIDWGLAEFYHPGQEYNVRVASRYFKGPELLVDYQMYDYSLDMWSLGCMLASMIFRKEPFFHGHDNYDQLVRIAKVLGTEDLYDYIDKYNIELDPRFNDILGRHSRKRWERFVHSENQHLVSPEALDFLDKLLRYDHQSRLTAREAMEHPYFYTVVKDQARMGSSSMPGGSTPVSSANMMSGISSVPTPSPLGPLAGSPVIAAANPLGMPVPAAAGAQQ

[10] = biological target: Serine/threonine-protein kinase PRP4 homolog (Homo sapiens, UniProt Q13523); assay: Inhibition of recombinant human PRP4 (663 to end residues) using casein as substrate incubated for 120 mins in presence of [gamma-33P-ATP] by radiometric scintillation assay; method in brief: as §2

High affinity nerve growth factor receptor, sequence (P04629 whole entry): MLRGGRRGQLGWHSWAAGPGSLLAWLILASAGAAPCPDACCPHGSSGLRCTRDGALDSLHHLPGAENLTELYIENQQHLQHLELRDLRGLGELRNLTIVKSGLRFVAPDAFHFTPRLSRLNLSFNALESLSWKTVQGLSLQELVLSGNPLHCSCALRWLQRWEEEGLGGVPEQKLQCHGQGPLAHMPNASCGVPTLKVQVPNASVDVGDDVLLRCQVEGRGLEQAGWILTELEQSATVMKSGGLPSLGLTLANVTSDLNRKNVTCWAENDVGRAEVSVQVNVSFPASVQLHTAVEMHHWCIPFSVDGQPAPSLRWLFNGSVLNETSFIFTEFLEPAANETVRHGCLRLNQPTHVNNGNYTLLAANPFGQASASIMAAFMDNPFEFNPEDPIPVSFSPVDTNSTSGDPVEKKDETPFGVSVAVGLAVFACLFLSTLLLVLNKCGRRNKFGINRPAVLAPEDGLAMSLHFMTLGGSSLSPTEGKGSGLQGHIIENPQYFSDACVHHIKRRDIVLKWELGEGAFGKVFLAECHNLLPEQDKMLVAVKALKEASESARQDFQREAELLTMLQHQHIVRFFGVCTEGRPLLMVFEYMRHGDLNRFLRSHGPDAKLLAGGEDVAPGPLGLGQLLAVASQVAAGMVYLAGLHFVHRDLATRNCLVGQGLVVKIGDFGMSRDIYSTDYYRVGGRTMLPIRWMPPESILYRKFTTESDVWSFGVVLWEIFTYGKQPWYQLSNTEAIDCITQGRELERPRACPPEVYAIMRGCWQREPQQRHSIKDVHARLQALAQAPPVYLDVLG

Compound	IC50 [1] [µM]	IC50 [2] [µM]	IC50 [3] [µM]	IC50 [4] [µM]	IC50 [5] [µM]	IC50 [6] [µM]	% control [7] [%]	% control [8] [%]	IC50 [9] [µM]	IC50 [10] [µM]
NS(=O)(=O)c1ccc(CNc2nc(Nc3cccc(NC(=O)N4CCCC4)c3)ncc2Br)cc1	0.283	> 10	6.17	1.01	–	–	–	–	–	–
c1cc(CN2CCOCC2)cc(Nc2nccc(NCCc3cnc[nH]3)n2)c1	–	> 10	> 10	–	0.185	9.03	78	58	–	–
NS(=O)(=O)c1ccc(CNc2nc(Nc3cccc(CN4CCOCC4)c3)ncc2Br)cc1	0.158	> 10	> 10	–	–	–	–	–	> 10	> 10
NS(=O)(=O)c1ccc(CNc2nc(Nc3cccc(CN4CCOCC4)c3)ncc2C2CC2)cc1	0.153	> 10	2.05	–	–	–	–	–	–	–
